In general, pIC50 refers to the IC50 on a negative log10 scale, so that one unit is a factor of ten. Read a high pIC50 as a low IC50. Broadly, the inhibition in vivo is the share of the control response that was lost under treatment.

Data set [1] has as its system A549. The experiment in a line: Antitumor activity against human A549 cells by SRB method. In kind it is functional, cell-based.
Data set [2] concerns MCF7. The experiment in a line: Antitumor activity against human MCF7 cells by SRB method. In kind it is functional, cell-based. Background: Sulforhodamine B stains cellular protein and so reports cell mass.
For data set [3], the system named is SK-MEL-28. The experiment in a line: Antitumor activity against human SK-MEL-28 cells by SRB method. In kind it is functional, cell-based.
Data set [4] relates to HeLa. The experiment in a line: Antitumor activity against human HeLa cells by SRB method. In kind it is functional, cell-based.
Data set [5] has as its system HT-29. The experiment in a line: Antitumor activity against human HT-29 cells by SRB method. In kind it is functional, cell-based.
Data set [6] deals with MDA-MB-231. The experiment in a line: Antitumor activity against human MDA-MB-231 cells by SRB method. In kind it is functional, cell-based.
In data set [7] the test system is HepG2. The experiment in a line: Antitumor activity against human HepG2 cells by SRB method. In kind it is functional, cell-based.
The test system of data set [8] is PC-3. The experiment in a line: Antitumor activity against human PC3 cells by SRB method. In kind it is functional, cell-based.
The test system of data set [9] is U-251. The experiment in a line: Antitumor activity against human U251 cells by SRB method. In kind it is functional, cell-based.
For data set [10], the system named is NCI-H226. The experiment in a line: Antitumor activity against human NCI-H226 cells by SRB method. In kind it is functional, cell-based.
Data set [11] concerns PANC-1. The experiment in a line: Antitumor activity against human PANC1 cells by SRB method. In kind it is functional, cell-based.
The test system of data set [12] is UMRC2. The experiment in a line: (§1) Antitumor activity against human UMRC2 cells by SRB method. In kind it is functional, cell-based.
Data set [13] deals with LNCaP. The experiment in a line: Antitumor activity against human LNCAP cells by SRB method. In kind it is functional, cell-based.
For data set [14], the system named is K562. The experiment in a line: Antitumor activity against human K562 cells by SRB method. In kind it is functional, cell-based.
Data set [15] relates to OVCAR-3. The experiment in a line: Antitumor activity against human OVCAR3 cells by SRB method. In kind it is functional, cell-based.
The subject of data set [16] is MKN-45. The experiment in a line: Antitumor activity against human MKN45 cells by SRB method. In kind it is functional, cell-based.
The subject of data set [17] is HCT-116. The experiment in a line: Antitumor activity against human HCT116 cells by SRB method. In kind it is functional, cell-based.
The test system of data set [18] is A549. The experiment in a line: Antitumor activity against human A549 cells xenografted in ip dosed nu/nu mouse assessed as inhibition of tumor weight administered three times a week for 3 weeks. In kind it is functional, organism-based. A digest of the protocol:
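Male nu/nu mice carried subcutaneous right-flank A549 xenografts (3 × 10⁶ cells). Treatment started at about 100 mm³ with 3 or 10 mg/kg intraperitoneally, three times weekly for three weeks. Tumors were excised and weighed on day 38. Comparison was with the vehicle control group, with significance at p < 0.05 or p < 0.01.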
A general note: In xenograft studies the graft and the host belong to different species.

Data set [19] relates to A549. The experiment in a line: Antitumor activity against human A549 cells xenografted in nu/nu mouse assessed as inhibition of tumor volume at 3 mg/kg, ip administered three times a week for 3 weeks. The note with it: 504 h, route intraperitoneal. In kind it is functional. A digest of the protocol:
(§2)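 Male nu/nu mice received 3 × 10⁶ A549 cells subcutaneously in the right flank. Dosing began at about 100 mm³ tumor volume: 3 or 10 mg/kg intraperitoneally, three times a week for three weeks. Tumor volume was measured by caliper every 2−3 days. Percent inhibition of tumor volume was calculated against a vehicle-treated control group.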

Data set [20] concerns HepG2. The experiment in a line: Antitumor activity against human HepG2 cells at 1 uM by SRB method. In kind it is functional, cell-based.
Data set [21] concerns MDA-MB-231. The experiment in a line: Inhibition of DNMT-1 protein human expression in MDA-MB-231 cells after 24 hrs by Western blot analysis. In kind it is functional, cell-based. The gist of the method:
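MDA-MB-231 cells were exposed to 0, 1, 1.5, 2 or 5 μM for 24 h. DNMT-1 protein was detected by Western blot, with actin as the loading control. Blots are representative of two independent cell cultures.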
For orientation: Immunoblotting shows a protein as a band on a membrane.

Data set [22] has as its system PC-3. The experiment in a line: Antitumor activity against human PC3 cells at 1 uM by SRB method. In kind it is functional, cell-based.
The subject of data set [23] is HT-29. The experiment in a line: Antitumor activity against human HT-29 cells at 1 uM by SRB method. In kind it is functional, cell-based.
The subject of data set [24] is K562. The experiment in a line: Antitumor activity against human K562 cells at 1 uM by SRB method. In kind it is functional, cell-based.
The subject of data set [25] is LNCaP. The experiment in a line: Antitumor activity against human LNCAP cells at 1 uM by SRB method. In kind it is functional, cell-based.
Data set [26] relates to MDA-MB-231. The experiment in a line: Antitumor activity against human MDA-MB-231 cells at 1 uM by SRB method. In kind it is functional, cell-based.
The next data set deals with Mus musculus. The experiment in a line: Toxicity in nu/nu mouse xenografted with human A549 cells assessed as change in body weight 3 to 10 mg/kg, ip administered three times a week for 3 weeks. The note with it: in vivo, 504 h. In kind it is organism-based. More on the design: dose 3-10 mg/kg, route intraperitoneal. A digest of the protocol: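 Mouse body weight was monitored throughout in male nu/nu mice bearing subcutaneous A549 flank xenografts (3 × 10⁶ cells). These mice received 3 or 10 mg/kg intraperitoneally three times a week for three weeks, starting when tumors reached about 100 mm³, and were compared with vehicle controls.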

In data set [27] the test system is HCT-116. The experiment in a line: Antitumor activity against human HCT116 cells at 1 uM by SRB method. In kind it is functional, cell-based.
The subject of data set [28] is A549. The experiment in a line: Antitumor activity against human A549 cells xenografted in ip dosed nu/nu mouse assessed as tumor growth inhibition administered three times a week for 3 weeks. In kind it is functional, organism-based. The gist of the method:
as §2

Data set [29] concerns UMRC2. The experiment in a line: Antitumor activity against human UMRC2 cells at 1 uM by SRB method. In kind it is functional, cell-based.
Data set [30] concerns MKN-45. The experiment in a line: Antitumor activity against human MKN45 cells at 1 uM by SRB method. In kind it is functional, cell-based.
The test system of data set [31] is U-251. The experiment in a line: Antitumor activity against human U251 cells at 1 uM by SRB method. In kind it is functional, cell-based.
Data set [32] concerns PANC-1. The experiment in a line: Antitumor activity against human PANC1 cells at 1 uM by SRB method. In kind it is functional, cell-based.
Data set [33] can be described thus: as §1. In kind it is functional, cell-based.
The test system of data set [34] is MCF7. The experiment in a line: Antitumor activity against human MCF7 cells at 1 uM by SRB method. In kind it is functional, cell-based.
In data set [35] the test system is A549. The experiment in a line: Antitumor activity against human A549 cells xenografted in nu/nu mouse assessed as inhibition of tumor volume at 10 mg/kg, ip administered three times a week for 3 weeks. The note with it: 504 h, route intraperitoneal. In kind it is functional. The gist of the method: as §2
Data set [36] deals with HeLa. The experiment in a line: Antitumor activity against human HeLa cells at 1 uM by SRB method. In kind it is functional, cell-based.
For data set [37], the system named is NCI-H226. The experiment in a line: Antitumor activity against human NCI-H226 cells at 1 uM by SRB method. In kind it is functional, cell-based.
In data set [38] the test system is A549. The experiment in a line: Antitumor activity against human A549 cells xenografted in ip dosed nu/nu mouse assessed as inhibition of tumor volume administered three times a week for 3 weeks. In kind it is functional, organism-based. A digest of the protocol: as §2
Data set [39] relates to SK-MEL-28. The experiment in a line: Antitumor activity against human SK-MEL-28 cells at 1 uM by SRB method. In kind it is functional, cell-based.
Data set [40] concerns A549. The experiment in a line: Antitumor activity against human A549 cells at 1 uM by SRB method. In kind it is functional, cell-based.
The test system of data set [41] is OVCAR-3. The experiment in a line: Antitumor activity against human OVCAR3 cells at 1 uM by SRB method. In kind it is functional, cell-based.

Structures are written as SMILES. pIC50: −log10 of the molar value. Activity calls are given as the source filed them. The rule behind the calls is not given here.

As to `Nc1ccn([C@H]2C[C@H](O)C(CO)=C2F)c(=O)n1`, the outcome in the data set on A549 [1], with MCF7 [2], with SK-MEL-28 [3], in the data set on HeLa [4], in the data set with HT-29 [5] and in the data set on MDA-MB-231 [6] was inactive. In addition, the result in the data set on HepG2 [7], in the data set on PC-3 [8], in the data set on U-251 [9], with NCI-H226 [10], with PANC-1 [11] and with UMRC2 [12] was inactive. In addition, the result in the data set on LNCaP [13], with K562 [14], in the data set on OVCAR-3 [15], with MKN-45 [16] and with HCT-116 [17] was inactive.

As for `Nc1ccn([C@@H]2C(F)=C(CO)[C@@H](O)[C@H]2O)c(=O)n1` [RODUCITABINE], the inhibition result in the data set on A549 [18], with MDA-MB-231 [21], in the data set with A549 [28] and with A549 [38] was “Dose-dependent effect” throughout. Besides, the negative-log IC50 (pIC50) in the data set with A549 [1] is 6.30; in the data set on MCF7 [2], 6.47; in the data set on SK-MEL-28 [3], 5.86; with HeLa [4] it was 5.87; in the data set with HT-29 [5], 6.55; with MDA-MB-231 [6], 6.74. Also, the pIC50 in the data set with HepG2 [7] is 6.10; in the data set with PC-3 [8], 6.20; with U-251 [9] it was 6.08; in the data set with NCI-H226 [10], 6.60; in data set [33], 6.08; in the data set with LNCaP [13] it was 5.57. The pIC50 in the data set on K562 [14] is 6.09; in the data set on OVCAR-3 [15], 6.10; in the data set on MKN-45 [16], 6.47; in the data set on HCT-116 [17], 6.72. The inhibition in vivo at 3 mg/kg with A549 [19] came out at 31.8%. The result in the data set with HepG2 [20], in the data set with PC-3 [22], in the data set on HT-29 [23], in the data set with K562 [24], in the data set with LNCaP [25] and in the data set with MDA-MB-231 [26] was Active. In addition, the result in the data set with HCT-116 [27], in the data set on UMRC2 [29], in the data set on MKN-45 [30], with U-251 [31], in the data set on PANC-1 [32] and with MCF7 [34] was Active. Also, the outcome in the data set on HeLa [36], with NCI-H226 [37], in the data set with SK-MEL-28 [39], in the data set on A549 [40] and in the data set with OVCAR-3 [41] was Active. Further, the Activity entry with Mus musculus is listed as “Non-toxic”. For the same compound, the inhibition in vivo at 10 mg/kg with A549 [35] came out at 58.1%.

With `Nc1ccn([C@@H]2O[C@H](CO)[C@@H](O)C2(F)F)c(=O)n1` [GEMCITABINE], in the data set with A549 [35], the inhibition in vivo at 10 mg/kg was 76.7%.

The record behind these values is ChEMBL document CHEMBL2062406, “Fluorocyclopentenyl-cytosine with broad spectrum and potent antitumor activity” (J Med Chem, 2012).
